Measured values from ChEMBL document CHEMBL5661979, “Pharmacological inhibition of BMK1 suppresses tumor growth through promyelocytic leukemia protein” (Cancer Cell, 2010).

How the values were obtained:
[1] = target: Rho-associated protein kinase (Homo sapiens, UniProt O75116+Q13464); assay: Inhibition of ROCK1/2 in human HeLa cells lysate at 50 uM pre incubated for 15 mins followed by ATP acyl phosphate probe addition and measured after 10 mins by LC-MS/MS analysis relative to control; format: subcellular; conditions: time 25.0 min
[2] = target: Serine/threonine-protein kinase SMG1 (Homo sapiens, UniProt Q96Q15); assay: Inhibition of SMG1 in human HeLa cells lysate at 2 uM pre incubated for 15 mins followed by ATP acyl phosphate probe addition and measured after 10 mins by LC-MS/MS analysis relative to control; format: subcellular; conditions: time 25.0 min
[3] = Inhibition of PKD1/2 in human HeLa cells lysate at 50 uM pre incubated for 15 mins followed by ATP acyl phosphate probe addition and measured after 10 mins by LC-MS/MS analysis relative to control; conditions: 25 min, condition cancer
[4] = target: Ribosomal protein S6 kinase alpha-3 (Homo sapiens, UniProt P51812); assay: Inhibition of RSK2 domain 1 active form in human HeLa cells lysate at 10 uM pre incubated for 15 mins followed by ATP acyl phosphate probe addition and measured after 10 mins by LC-MS/MS analysis relative to control; format: subcellular; conditions: time 25.0 min
Sequence of Ribosomal protein S6 kinase alpha-3 (P51812 whole entry, the tested form may be a part): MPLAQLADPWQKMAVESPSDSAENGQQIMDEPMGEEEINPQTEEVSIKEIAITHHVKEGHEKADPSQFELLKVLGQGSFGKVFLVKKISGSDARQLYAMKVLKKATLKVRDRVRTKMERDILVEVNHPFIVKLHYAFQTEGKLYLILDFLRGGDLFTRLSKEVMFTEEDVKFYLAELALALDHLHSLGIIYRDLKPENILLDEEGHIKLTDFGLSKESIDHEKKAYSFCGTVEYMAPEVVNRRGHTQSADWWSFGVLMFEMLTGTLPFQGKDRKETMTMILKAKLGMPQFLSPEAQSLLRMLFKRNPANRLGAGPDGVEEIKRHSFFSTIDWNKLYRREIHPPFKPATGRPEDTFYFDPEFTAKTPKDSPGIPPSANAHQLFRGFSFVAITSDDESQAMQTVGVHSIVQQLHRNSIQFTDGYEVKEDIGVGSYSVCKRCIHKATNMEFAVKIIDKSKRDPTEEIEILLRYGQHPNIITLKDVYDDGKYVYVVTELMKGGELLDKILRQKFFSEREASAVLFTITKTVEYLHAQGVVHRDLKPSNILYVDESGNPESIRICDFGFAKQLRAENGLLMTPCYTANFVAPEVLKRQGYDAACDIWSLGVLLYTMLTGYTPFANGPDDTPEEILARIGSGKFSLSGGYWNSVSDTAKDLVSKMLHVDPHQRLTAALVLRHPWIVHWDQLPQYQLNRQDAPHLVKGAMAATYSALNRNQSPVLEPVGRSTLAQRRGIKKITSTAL

[5] = target: STE20-like serine/threonine-protein kinase (Homo sapiens, UniProt Q9H2G2); assay: Inhibition of SLK in human HeLa cells lysate pre incubated for 15 mins followed by ADP acyl phosphate probe addition and measured after 10 mins by LC-MS/MS analysis; format: subcellular
[6] = target: Calcium/calmodulin-dependent protein kinase type 1D (Homo sapiens, UniProt Q8IU85); assay: Inhibition of CAMK1d in human HeLa cells lysate at 10 uM pre incubated for 15 mins followed by ATP acyl phosphate probe addition and measured after 10 mins by LC-MS/MS analysis relative to control; format: subcellular; conditions: time 25.0 min
Procedure, shortened: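 KiNativ-type profiling in HeLa lysate (5 mg/mL total protein). Lysate preincubated 15 min with inhibitor at 50, 10, 2, 0.8 or 0 μM, then ATP or ADP acylphosphate probe added (5 μM final) for 10 min. Reaction stopped with urea and analysed by targeted MS, using up to four fragment ions per kinase peptide-probe conjugate. % inhibition calculated against untreated lysate. Duplicate reactions.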

[7] = target: T1, Dual specificity mitogen-activated protein kinase kinase 6 (Homo sapiens) (UniProt P52564); assay: Inhibition of MAP2K6 in human HeLa cells lysate at 10 uM pre incubated for 15 mins followed by ADP acyl phosphate probe addition and measured after 10 mins by LC-MS/MS analysis relative to control; format: subcellular; conditions: time 25.0 min
T1 sequence (whole entry): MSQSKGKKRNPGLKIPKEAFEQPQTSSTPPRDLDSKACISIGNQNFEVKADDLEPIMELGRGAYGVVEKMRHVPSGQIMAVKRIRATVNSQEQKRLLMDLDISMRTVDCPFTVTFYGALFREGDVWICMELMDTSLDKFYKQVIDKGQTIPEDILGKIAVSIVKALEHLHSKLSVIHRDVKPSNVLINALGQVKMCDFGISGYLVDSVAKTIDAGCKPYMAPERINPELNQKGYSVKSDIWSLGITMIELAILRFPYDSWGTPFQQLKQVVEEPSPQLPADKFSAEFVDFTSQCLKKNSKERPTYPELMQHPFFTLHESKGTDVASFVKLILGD

[8] = target: Phosphorylase b kinase gamma catalytic chain, liver/testis isoform (Homo sapiens, UniProt P15735); assay: Inhibition of PHKg2 in human HeLa cells lysate pre incubated for 15 mins followed by ADP acyl phosphate probe addition and measured after 10 mins by LC-MS/MS analysis; format: subcellular
[9] = target: 5'-AMP-activated protein kinase catalytic subunit alpha-1 (Homo sapiens, UniProt Q13131); assay: Inhibition of AMPKalpha1 in human HeLa cells lysate pre incubated for 15 mins followed by ADP acyl phosphate probe addition and measured after 10 mins by LC-MS/MS analysis; format: subcellular
Sequence of 5'-AMP-activated protein kinase catalytic subunit alpha-1 (Q13131 whole entry, the tested form may be a part): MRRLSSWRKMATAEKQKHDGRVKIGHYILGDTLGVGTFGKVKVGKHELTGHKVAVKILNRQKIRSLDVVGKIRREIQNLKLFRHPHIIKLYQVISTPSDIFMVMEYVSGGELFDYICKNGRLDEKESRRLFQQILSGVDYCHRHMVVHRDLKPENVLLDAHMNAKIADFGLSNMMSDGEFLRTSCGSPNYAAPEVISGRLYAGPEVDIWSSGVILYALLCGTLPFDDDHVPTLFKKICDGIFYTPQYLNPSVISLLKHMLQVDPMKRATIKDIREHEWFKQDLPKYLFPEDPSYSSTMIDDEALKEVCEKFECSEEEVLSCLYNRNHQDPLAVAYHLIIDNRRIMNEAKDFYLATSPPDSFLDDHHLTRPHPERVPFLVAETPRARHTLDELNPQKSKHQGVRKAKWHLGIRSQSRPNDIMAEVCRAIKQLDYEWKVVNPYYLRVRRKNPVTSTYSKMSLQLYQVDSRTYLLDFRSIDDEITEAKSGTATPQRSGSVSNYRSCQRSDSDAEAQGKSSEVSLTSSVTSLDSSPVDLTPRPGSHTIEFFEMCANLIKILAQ
Procedure, shortened: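 HeLa cell lysates (5 mg/mL total protein) were preincubated with inhibitor at 0, 0.8, 2, 10 or 50 μM for 15 min. ATP or ADP acylphosphate probe was then added (5 μM final) for 10 min, and reactions were stopped with urea. Up to four fragment ions per kinase probe-peptide were quantified by targeted MS. % inhibition was taken relative to untreated lysate. Run in duplicate.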

[10] = target: Cyclin-dependent kinase 9 (Homo sapiens, UniProt P50750); assay: Inhibition of CDK9 in human HeLa cells lysate at 50 uM pre incubated for 15 mins followed by ATP acyl phosphate probe addition and measured after 10 mins by LC-MS/MS analysis relative to control; format: subcellular; conditions: time 25.0 min
Procedure, shortened: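 KiNativ profiling in HeLa lysate (5 mg/mL total protein). Lysate incubated 15 min with inhibitor at 50, 10, 2, 0.8 or 0 μM. ATP or ADP acylphosphate probe then added (5 μM final) and reacted 10 min. Reaction stopped with urea and analysed by targeted MS, using up to four fragment ions per kinase peptide-probe conjugate. % inhibition taken against untreated lysate. Run in duplicate.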

[11] = target: Phosphatidylinositol 4-phosphate 3-kinase C2 domain-containing subunit beta (Homo sapiens, UniProt O00750); assay: Inhibition of PIK3C2B in human HeLa cells lysate pre incubated for 15 mins followed by ATP acyl phosphate probe addition and measured after 10 mins by LC-MS/MS analysis; format: subcellular
Sequence of Phosphatidylinositol 4-phosphate 3-kinase C2 domain-containing subunit beta (O00750 whole entry, the tested form may be a part): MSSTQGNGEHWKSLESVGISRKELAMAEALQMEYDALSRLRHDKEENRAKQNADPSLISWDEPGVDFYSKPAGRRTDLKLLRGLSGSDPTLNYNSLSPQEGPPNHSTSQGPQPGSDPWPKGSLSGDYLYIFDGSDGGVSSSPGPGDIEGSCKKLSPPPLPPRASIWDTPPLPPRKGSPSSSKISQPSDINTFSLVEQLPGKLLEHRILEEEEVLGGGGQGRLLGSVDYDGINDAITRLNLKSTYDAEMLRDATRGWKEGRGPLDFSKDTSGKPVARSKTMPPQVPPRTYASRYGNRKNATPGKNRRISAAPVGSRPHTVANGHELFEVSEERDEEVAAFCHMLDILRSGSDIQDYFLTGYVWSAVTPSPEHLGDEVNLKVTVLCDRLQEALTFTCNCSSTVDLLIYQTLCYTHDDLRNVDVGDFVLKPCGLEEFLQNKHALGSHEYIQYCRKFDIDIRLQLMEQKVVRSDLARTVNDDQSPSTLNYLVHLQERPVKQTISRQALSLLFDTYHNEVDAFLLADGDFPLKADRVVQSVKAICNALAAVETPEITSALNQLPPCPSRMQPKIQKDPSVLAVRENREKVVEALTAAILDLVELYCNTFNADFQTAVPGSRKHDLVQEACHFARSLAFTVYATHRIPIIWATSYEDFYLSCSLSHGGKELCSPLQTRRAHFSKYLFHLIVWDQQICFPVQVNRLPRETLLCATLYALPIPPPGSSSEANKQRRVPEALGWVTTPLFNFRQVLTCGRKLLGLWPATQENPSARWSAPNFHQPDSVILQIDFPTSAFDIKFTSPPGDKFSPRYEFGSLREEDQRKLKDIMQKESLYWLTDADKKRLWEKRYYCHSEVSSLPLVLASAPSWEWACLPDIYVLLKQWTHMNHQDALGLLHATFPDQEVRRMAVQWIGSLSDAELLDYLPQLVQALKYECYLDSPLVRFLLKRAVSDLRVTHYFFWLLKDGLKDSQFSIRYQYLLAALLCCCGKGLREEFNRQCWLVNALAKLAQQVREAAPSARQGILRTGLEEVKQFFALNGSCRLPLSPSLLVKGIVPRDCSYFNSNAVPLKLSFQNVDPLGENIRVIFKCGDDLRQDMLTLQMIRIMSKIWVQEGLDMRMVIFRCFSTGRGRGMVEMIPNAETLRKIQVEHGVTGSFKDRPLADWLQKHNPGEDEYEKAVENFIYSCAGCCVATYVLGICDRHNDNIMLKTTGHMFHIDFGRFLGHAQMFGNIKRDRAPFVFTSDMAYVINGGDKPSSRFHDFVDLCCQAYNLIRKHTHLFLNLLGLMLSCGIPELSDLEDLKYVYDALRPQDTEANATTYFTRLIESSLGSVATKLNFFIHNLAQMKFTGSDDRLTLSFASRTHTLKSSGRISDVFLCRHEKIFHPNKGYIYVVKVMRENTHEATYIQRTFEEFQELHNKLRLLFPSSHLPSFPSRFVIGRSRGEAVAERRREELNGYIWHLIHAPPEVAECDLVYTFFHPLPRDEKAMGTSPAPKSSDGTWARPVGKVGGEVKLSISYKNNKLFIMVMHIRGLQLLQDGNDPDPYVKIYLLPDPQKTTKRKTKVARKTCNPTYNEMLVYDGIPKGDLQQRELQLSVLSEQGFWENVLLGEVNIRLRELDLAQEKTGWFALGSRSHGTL

SRSF protein kinase 1 = SRSF protein kinase 1 (Homo sapiens, UniProt Q96SB4); assay: Inhibition of SRPK1 in human HeLa cells lysate at 50 uM pre incubated for 15 mins followed by ATP acyl phosphate probe addition and measured after 10 mins by LC-MS/MS analysis relative to control; format: subcellular; conditions: time 25.0 min
[12] = target: Ribosomal protein S6 kinase alpha-5 (Homo sapiens, UniProt O75582); assay: Inhibition of MSK1 domain 1 in human HeLa cells lysate at 50 uM pre incubated for 15 mins followed by ATP acyl phosphate probe addition and measured after 10 mins by LC-MS/MS analysis relative to control; format: subcellular; conditions: time 25.0 min
Sequence of Ribosomal protein S6 kinase alpha-5 (O75582 whole entry, looked up, the tested form may be a part): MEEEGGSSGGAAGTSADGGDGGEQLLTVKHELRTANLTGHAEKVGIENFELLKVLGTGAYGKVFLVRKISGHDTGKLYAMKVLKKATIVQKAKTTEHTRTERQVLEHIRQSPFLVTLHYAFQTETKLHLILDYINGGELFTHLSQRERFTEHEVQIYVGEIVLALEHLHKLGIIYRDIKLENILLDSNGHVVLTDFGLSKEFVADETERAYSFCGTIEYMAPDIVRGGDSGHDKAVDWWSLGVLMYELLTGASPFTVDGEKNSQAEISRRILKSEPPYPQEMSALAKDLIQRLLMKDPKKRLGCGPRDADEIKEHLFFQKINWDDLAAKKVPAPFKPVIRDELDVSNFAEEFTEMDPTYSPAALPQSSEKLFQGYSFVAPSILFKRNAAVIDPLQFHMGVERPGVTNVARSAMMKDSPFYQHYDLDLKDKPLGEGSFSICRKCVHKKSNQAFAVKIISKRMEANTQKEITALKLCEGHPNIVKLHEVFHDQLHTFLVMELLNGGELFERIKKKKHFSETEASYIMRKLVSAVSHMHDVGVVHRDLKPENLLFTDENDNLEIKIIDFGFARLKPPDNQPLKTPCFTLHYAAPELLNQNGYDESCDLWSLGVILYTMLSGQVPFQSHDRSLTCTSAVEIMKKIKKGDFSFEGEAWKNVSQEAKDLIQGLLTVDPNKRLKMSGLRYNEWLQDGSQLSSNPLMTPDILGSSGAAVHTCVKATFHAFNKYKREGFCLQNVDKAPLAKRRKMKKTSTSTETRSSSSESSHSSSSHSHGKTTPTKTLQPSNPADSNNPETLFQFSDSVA

[13] = target: T2, Phosphatidylinositol 5-phosphate 4-kinase type-2 alpha (Homo sapiens) (UniProt P48426); assay: Inhibition of PIP5K2A LIP site in human HeLa cells lysate at 2 uM pre incubated for 15 mins followed by ADP acyl phosphate probe addition and measured after 10 mins by LC-MS/MS analysis relative to control; format: subcellular; conditions: time 25.0 min
T2 sequence (whole entry): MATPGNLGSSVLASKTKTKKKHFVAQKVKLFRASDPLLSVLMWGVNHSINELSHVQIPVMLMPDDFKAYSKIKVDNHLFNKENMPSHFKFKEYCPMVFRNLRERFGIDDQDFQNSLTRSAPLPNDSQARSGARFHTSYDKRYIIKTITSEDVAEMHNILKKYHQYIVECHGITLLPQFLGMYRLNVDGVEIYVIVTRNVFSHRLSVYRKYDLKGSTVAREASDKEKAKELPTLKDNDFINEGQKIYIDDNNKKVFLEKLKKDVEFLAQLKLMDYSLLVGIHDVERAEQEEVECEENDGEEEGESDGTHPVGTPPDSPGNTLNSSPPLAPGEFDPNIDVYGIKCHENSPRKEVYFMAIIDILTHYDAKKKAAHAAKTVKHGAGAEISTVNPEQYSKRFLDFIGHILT

[14] = target: Epidermal growth factor receptor (Homo sapiens, UniProt P00533); assay: Inhibition of EGFR in human HeLa cells lysate at 10 uM pre incubated for 15 mins followed by ATP acyl phosphate probe addition and measured after 10 mins by LC-MS/MS analysis relative to control; format: subcellular; conditions: time 25.0 min
Sequence of Epidermal growth factor receptor (P00533 whole entry): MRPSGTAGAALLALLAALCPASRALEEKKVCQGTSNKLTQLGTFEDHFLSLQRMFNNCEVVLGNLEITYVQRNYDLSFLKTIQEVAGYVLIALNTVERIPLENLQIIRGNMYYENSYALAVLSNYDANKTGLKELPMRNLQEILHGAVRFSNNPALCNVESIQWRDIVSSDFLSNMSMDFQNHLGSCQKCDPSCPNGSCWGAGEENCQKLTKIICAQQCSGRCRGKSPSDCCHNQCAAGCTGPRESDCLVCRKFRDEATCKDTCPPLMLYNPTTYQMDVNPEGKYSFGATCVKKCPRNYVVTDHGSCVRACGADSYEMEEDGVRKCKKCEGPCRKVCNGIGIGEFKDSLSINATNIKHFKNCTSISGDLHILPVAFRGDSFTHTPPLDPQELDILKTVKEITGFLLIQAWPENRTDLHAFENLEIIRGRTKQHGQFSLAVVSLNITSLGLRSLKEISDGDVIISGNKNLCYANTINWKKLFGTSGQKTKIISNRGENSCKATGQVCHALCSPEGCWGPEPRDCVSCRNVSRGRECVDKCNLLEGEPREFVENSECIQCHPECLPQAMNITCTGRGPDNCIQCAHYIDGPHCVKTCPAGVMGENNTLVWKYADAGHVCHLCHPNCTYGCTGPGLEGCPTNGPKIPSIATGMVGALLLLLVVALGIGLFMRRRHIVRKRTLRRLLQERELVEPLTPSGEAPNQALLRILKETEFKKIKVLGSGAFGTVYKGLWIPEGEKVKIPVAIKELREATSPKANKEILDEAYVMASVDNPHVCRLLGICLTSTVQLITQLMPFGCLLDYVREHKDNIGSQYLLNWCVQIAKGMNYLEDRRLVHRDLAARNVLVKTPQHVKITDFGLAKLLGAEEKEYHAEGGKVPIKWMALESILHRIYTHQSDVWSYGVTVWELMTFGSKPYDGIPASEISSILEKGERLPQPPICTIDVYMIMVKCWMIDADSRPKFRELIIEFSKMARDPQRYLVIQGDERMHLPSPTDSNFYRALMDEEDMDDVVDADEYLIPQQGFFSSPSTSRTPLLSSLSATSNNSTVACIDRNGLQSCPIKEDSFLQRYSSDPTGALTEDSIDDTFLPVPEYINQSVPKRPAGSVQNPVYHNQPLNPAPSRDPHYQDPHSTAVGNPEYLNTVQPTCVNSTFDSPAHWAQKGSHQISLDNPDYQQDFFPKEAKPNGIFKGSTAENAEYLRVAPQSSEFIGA

Work on `CCOc1cc(N2CCC(O)CC2)ccc1Nc1ncc2c(n1)N(C)c1ccccc1C(=O)N2C` yielded an inhibition [1] of -3%, an inhibition [2] of 1.8% and an inhibition at 50 µM [3] of 13.9%. For the same compound, the inhibition [4] was -6.5%, the IC50 [5] was > 50 µM and the inhibition [6] was -7.6%. The inhibition [7] was 5.6%, the IC50 [8] was > 50 µM and the IC50 [9] was > 50 µM. The inhibition [10] was -0.3%, the IC50 [11] was > 50 µM and the inhibition (SRSF protein kinase 1) was -7.5%. The inhibition [12] was 4.6%, the inhibition [13] was 5.5% and the inhibition [14] was -5%.
